According to ChEMBL document CHEMBL3525971 (Drug Metab Dispos, 2011):

Legend:
[1] = AUC (0 to 6 hrs) in castrated pig plasma withdrawn from hepatic vein at 0.2 mg/kg, iv by UPLC-tandem mass spectrometry; type: ADME, organism-based, Sus scrofa; set-up: time < 6 hr, dose 0.2 mg/kg, route intravenous; conditions: male
In short: (§1)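 Where ketoconazole was co-dosed, it was given at 10 mg/kg at the same jejunal site 20 min before. Plasma protein-precipitated with acetonitrile and analysed by UPLC-MS/MS (finasteride-d9). AUC0-6h, Cmax and t1/2 (ln2/λz) were derived by non- or compartmental analysis.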

[2] = Apparent half-life of the terminal disposition phase in castrated pig plasma withdrawn from portal vein at 0.2 mg/kg, iv by UPLC-tandem mass spectrometry; type: ADME, organism-based, Sus scrofa; set-up: dose 0.2 mg/kg, route intravenous; conditions: male, read-out: t1/2 lambda z (converted); in short: as §1
[3] = system: Sus scrofa; test: Hepatic clearance in castrated pig at 0.8 mg/kg administered as intrajejunal dose 20 mins after ketoconazole administration by UPLC-tandem mass spectrometry; type: ADME, organism-based, Liver; set-up: dose 0.8 mg/kg; conditions: in vivo, other
In short: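 Portal and hepatic vein plasma measured 0-6 h by UPLC-MS/MS. Extraction ratio derived from portal versus hepatic concentrations or AUCs; CLH then obtained as EH × liver blood flow 52 ml/min/kg × measured blood/plasma ratio.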

[4] = Total plasma clearance in castrated pig at 0.2 mg/kg, iv by UPLC-tandem mass spectrometry; type: ADME, organism-based, Sus scrofa; set-up: dose 0.2 mg/kg, route intravenous; conditions: male
In short: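 Femoral plasma assayed over 0-6 h by UPLC-MS/MS. CL calculated as dose/AUCVF,0-6h; Vss calculated as MRT × CL, with MRT = AUMC0-6h/AUC0-6h.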

[5] = Biliary excretion in castrated pig assessed as fraction of the dose excreted at 0.8 mg/kg administered as intrajejunal dose measured during 6 hrs sampling by UPLC-tandem mass spectrometry; type: ADME, organism-based, Sus scrofa; set-up: dose 0.8 mg/kg; conditions: male, bile, read-out: Drug excretion
[6] = Biliary excretion in castrated pig assessed as fraction of the dose excreted at 0.8 mg/kg administered as intrajejunal dose 20 mins after ketoconazole administration measured during 6 hrs sampling by UPLC-tandem mass spectrometry; type: ADME, organism-based, Sus scrofa; set-up: dose 0.8 mg/kg; conditions: male, bile, read-out: Drug excretion
[7] = Biliary excretion in castrated pig assessed as fraction of the dose excreted at 0.2 mg/kg, iv measured during 6 hrs sampling by UPLC-tandem mass spectrometry; type: ADME, organism-based, Sus scrofa; set-up: dose 0.2 mg/kg, route intravenous; conditions: male, bile, read-out: Drug excretion
[8] = AUC (0 to 6 hrs) in castrated pig plasma withdrawn from femoral vein at 0.8 mg/kg administered as intrajejunal dose by UPLC-tandem mass spectrometry; type: ADME, organism-based, Sus scrofa; set-up: time < 6 hr, dose 0.8 mg/kg; conditions: male; in short: as §1
[9] = AUC (0 to 6 hrs) in castrated pig plasma withdrawn from portal vein at 0.8 mg/kg administered as intrajejunal dose 20 mins after ketoconazole administration by UPLC-tandem mass spectrometry; type: ADME, organism-based, Sus scrofa; set-up: time < 6 hr, dose 0.8 mg/kg; conditions: male; in short: as §1
[10] = AUC (0 to 6 hrs) in castrated pig plasma withdrawn from femoral vein at 0.8 mg/kg administered as intrajejunal dose 20 mins after ketoconazole administration by UPLC-tandem mass spectrometry; type: ADME, organism-based, Sus scrofa; set-up: time < 6 hr, dose 0.8 mg/kg; conditions: male; in short: as §1
[11] = Cmax in castrated pig plasma withdrawn from hepatic vein at 0.8 mg/kg administered as intrajejunal dose by UPLC-tandem mass spectrometry; type: ADME, organism-based, Sus scrofa; set-up: dose 0.8 mg/kg; conditions: male; in short: as §1
[12] = Cmax in castrated pig plasma withdrawn from portal vein at 0.8 mg/kg administered as intrajejunal dose 20 mins after ketoconazole administration by UPLC-tandem mass spectrometry; type: ADME, organism-based, Sus scrofa; set-up: dose 0.8 mg/kg; conditions: male; in short: as §1
[13] = Apparent biliary clearance in castrated pig at 0.8 mg/kg administered as intrajejunal dose 20 mins after ketoconazole administration by UPLC-tandem mass spectrometry; type: ADME, organism-based, Sus scrofa, Bile; set-up: dose 0.8 mg/kg; conditions: in vivo, other
[14] = AUC (0 to 6 hrs) in castrated pig bile at 0.8 mg/kg administered as intrajejunal dose 20 mins after ketoconazole administration by UPLC-tandem mass spectrometry; type: ADME, organism-based, Sus scrofa; set-up: time < 6 hr, route […], dose 0.8 mg/kg; conditions: male
[15] = AUC (0 to 6 hrs) in castrated pig bile at 0.2 mg/kg, iv by UPLC-tandem mass spectrometry; type: ADME, organism-based, Sus scrofa; set-up: time < 6 hr, dose 0.2 mg/kg, route intravenous; conditions: male
[16] = Cmax in castrated pig bile at 0.2 mg/kg, iv by UPLC-tandem mass spectrometry; type: ADME, organism-based, Sus scrofa; set-up: dose 0.2 mg/kg, route intravenous; conditions: male
[17] = Ratio of AUC in bile to plasma withdrawn from portal vein in castrated pig at 0.2 mg/kg, iv by UPLC-tandem mass spectrometry; type: ADME, organism-based, Sus scrofa; set-up: dose 0.2 mg/kg, route intravenous; conditions: male, read-out: Ratio AUC
In short: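 Bile collected 0-6 h and weighed; portal and hepatic vein plasma sampled. Analytes quantified by UPLC-MS/MS (finasteride-d9 internal standard, SRM). Bile AUC divided by plasma AUC for each vein.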

[18] = Ratio of AUC in bile to plasma withdrawn from hepatic vein in castrated pig at 0.8 mg/kg administered as intrajejunal dose 20 mins after ketoconazole administration by UPLC-tandem mass spectrometry; type: ADME, organism-based, Sus scrofa; set-up: dose 0.8 mg/kg; conditions: male, read-out: Ratio AUC
In short: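 Bile collected 0-6 h and weighed; portal and hepatic vein plasma sampled. UPLC-MS/MS quantification against finasteride-d9 in SRM mode. Bile/plasma AUC ratio calculated per vein.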

[19] = Drug excretion in castrated pig urine assessed as unchanged drug level at 0.8 mg/kg administered as intrajejunal dose measured during 6 hrs sampling by UPLC-tandem mass spectrometry; type: ADME, organism-based, Sus scrofa; set-up: dose 0.8 mg/kg; conditions: in vivo, other
[20] = Drug excretion in castrated pig urine assessed as fraction of the dose excreted at 0.8 mg/kg administered as intrajejunal dose measured during 6 hrs sampling by UPLC-tandem mass spectrometry; type: ADME, organism-based, Sus scrofa; set-up: dose 0.8 mg/kg; conditions: male, read-out: Drug excretion
[21] = Drug excretion in castrated pig urine assessed as fraction of the dose excreted at 0.8 mg/kg administered as intrajejunal dose 20 mins after ketoconazole administration measured during 6 hrs sampling by UPLC-tandem mass spectrometry; type: ADME, organism-based, Sus scrofa; set-up: dose 0.8 mg/kg; conditions: male, read-out: Drug excretion
[22] = AUC (0 to 6 hrs) in castrated pig plasma withdrawn from hepatic vein at 0.8 mg/kg administered as intrajejunal dose by UPLC-tandem mass spectrometry; type: ADME, organism-based, Sus scrofa; set-up: time < 6 hr, dose 0.8 mg/kg; conditions: male; in short: as §1
[23] = Fraction unbound in pig plasma; type: ADME, cell-free, Sus scrofa
In short: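 Femoral-vein plasma drawn at 30 and 300 min. […] Unbound and total plasma concentrations measured by HPLC-UV at 210 nm after precipitation and solid-phase extraction, with testosterone as internal standard. Calibration range 0.003-1 µM; fraction unbound taken as Cu/Cp.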

[24] = Oral absorption in human; type: ADME, organism-based; conditions: in vivo
[25] = system: Plasma; test: Drug metabolism in castrated pig plasma withdrawn from portal vein assessed as omega-hydroxy finasteride metabolite formation by UPLC-tandem mass spectrometry; type: ADME, cell-free, Sus scrofa
In short: (§2)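 Plasma sampled 0-6 h from portal, hepatic and femoral veins. Analysed by acetonitrile precipitation with finasteride-d9 internal standard, then UPLC-MS/MS in SRM mode, m/z 389.41 → 271.94 for the ω-hydroxy metabolite.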

[26] = system: Plasma; test: Drug metabolism in castrated pig plasma withdrawn from femoral vein assessed as omega-hydroxy finasteride metabolite formation by UPLC-tandem mass spectrometry; type: ADME, cell-free, Sus scrofa; in short: as §2
[27] = Drug excretion in castrated pig bile assessed as omega-hydroxy finasteride metabolite formation by UPLC-tandem mass spectrometry; type: ADME, tissue-based, Sus scrofa
[28] = Terminal half life in castrated pig plasma withdrawn from portal vein at 0.8 mg/kg administered as intrajejunal dose by UPLC-tandem mass spectrometry; type: ADME, organism-based, Sus scrofa; set-up: dose 0.8 mg/kg; conditions: male, read-out: beta t1/2 (converted)
In short: (§3)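 Portal, hepatic and femoral vein plasma sampled over 6 h and assayed by UPLC-MS/MS. Tmax read directly from the profiles. Terminal t1/2 calculated as ln2/λz by non- or compartmental analysis; values below LLOQ after Cmax excluded.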

[29] = Terminal half life in castrated pig plasma withdrawn from hepatic vein at 0.8 mg/kg administered as intrajejunal dose 20 mins after ketoconazole administration by UPLC-tandem mass spectrometry; type: ADME, organism-based, Sus scrofa; set-up: dose 0.8 mg/kg; conditions: male, read-out: beta t1/2 (converted); in short: as §3
[30] = system: Sus scrofa; test: Absorption rate constant in castrated pig plasma withdrawn from femoral vein at 0.8 mg/kg administered as intrajejunal dose by UPLC-tandem mass spectrometry; type: ADME, organism-based; set-up: dose 0.8 mg/kg; conditions: in vivo, other
[31] = Biliary excretion in castrated pig assessed as unchanged drug level at 0.8 mg/kg administered as intrajejunal dose measured during 6 hrs sampling by UPLC-tandem mass spectrometry; type: ADME, organism-based, Sus scrofa, Bile; set-up: dose 0.8 mg/kg; conditions: in vivo, other

AUC(0-t) at 6 h [1]: 0.9 µM·h
half-life [2]: 2.6 h
CLH [3]: 18 mL/min/kg
clearance [4]: 7 mL/min/kg
dose excreted at 6 h [5]: 0.09%
dose excreted [6]: 0.18%
dose excreted at 6 h [7]: 0.19%
AUC(0-t) at 6 h [8]: 1.7 µM·h
AUC(0-t) at 6 h [9]: 6.3 µM·h
AUC(0-t) at 6 h [10]: 4.4 µM·h
Cmax [11]: 1000 nM
Cmax [12]: 3100 nM
CL(app) [13]: 0.01 mL/min/kg
AUC(0-t) at 6 h [14]: 4.2 µM·h
AUC(0-t) at 6 h [15]: 1.1 µM·h
Cmax [16]: 500 nM
Kp [17]: 0.9
Kp at 20 min [18]: 6
dose excreted at 6 h [20]: 0.02%
dose excreted [21]: 0.08%
AUC(0-t) at 6 h [22]: 1.6 µM·h
fraction unbound [23]: 0.17
Fa [24]: > 85%
Drug metabolism [25]: metabolite_not_detected
Drug metabolism [26]: metabolite_not_detected
Drug excretion [27]: metabolite_not_detected
half-life [28]: 1.5 h
half-life [29]: 3.6 h
ka [30]: 6 h⁻¹
Structure (SMILES): CC(C)(C)NC(=O)[C@H]1CC[C@H]2[C@@H]3CC[C@H]4NC(=O)C=C[C@]4(C)[C@H]3CC[C@]12C [FINASTERIDE]
Ae [19]: 0.01 µmol
Ae [31]: 0.03 µmol
